# Measured values as given in ChEMBL document CHEMBL5380847, “Expanding the Paradigm of Structure-Based Drug Design: Molecular Dynamics Simulations Support the Development of New Pyridine-Based Protein Kinase C-Targeted Agonists” (J Med Chem, 2023).
# Calls of active or inactive are those of the source. No cut-off for these calls is given here.
# Experiments:
# Cardiac fibroblast = test: Inhibition of PKC-mediated ERK1/2 phosphorylation in neonatal mouse Cardiac fibroblast cells incubated for 30 mins in presence of PKC inhibitor Go6983 by Alphalisa analysis; assay type: cell-based
# Method in brief: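 Neonatal mouse cardiac fibroblasts were pretreated, or not, with the PKC inhibitor Gö6983 (1 μM). Cells were then exposed for 30 min to compounds at 10 μM (PMA at 10 nM). Total and phospho-ERK1/2 in lysates were quantified by Alpha technology and normalized to DMSO control. Values are mean + SEM (N = 3), analysed by randomized block ANOVA with Dunnett's post hoc test.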
# [1] = system: Fibroblast of cardiac tissue; test: Effect on PKCalpha expression level in neonatal mouse Cardiac fibroblast cells at 10 uM measured for 24 hrs by Western blot analysis; assay type: functional, cell-based
# Method in brief: (§1)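 Neonatal mouse cardiac fibroblasts were treated with 10 μM compound for 24 h and then lysed. Total protein was extracted, and PKCα, -δ and -ϵ levels were analysed by Western blotting. Levels were normalized to vehicle control (0.1% DMSO). Values are mean + SEM of N = 3 independent experiments.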
# [2] = system: Fibroblast of cardiac tissue; test: Effect on PKCdelta expression level in neonatal mouse Cardiac fibroblast cells at 10 uM measured for 24 hrs by Western blot analysis; assay type: functional, cell-based; method in brief: as §1
# [3] = target: Protein kinase C alpha type (Homo sapiens) (UniProt P17252); test: Displacement of [3H]-PDBu-from full length human recombinant PKCalpha expressed in baculovirus infected Sf9 cells incubated for 10 mins by microbeta liquid scintillation counter analysis; details: filed as agonist, dose 1-30 µM
# DU-145 = test: Anticancer activity against human DU-145 cells assessed as reduction in cell viability at 0.03 to 30 uM measured after 24 hrs by MTT assay; assay type: functional, cell-based; details: dose 0.03-30 µM
# Method in brief: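 DU145 human prostate cancer cells were exposed for 24 h to compounds at 0.3, 3.0 and 30 μM, with 0.03 μM added for the reference. Viability was read by MTT and expressed as percent of vehicle control (0.1% DMSO). Values are mean + SEM of N = 3–4 independent experiments.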
# [4] = system: Fibroblast of cardiac tissue; test: Effect on PKCepsilon expression level in neonatal mouse Cardiac fibroblast cells at 10 uM measured for 24 hrs by Western blot analysis; assay type: functional, cell-based; method in brief: as §1
# [5] = target: Protein kinase C alpha type (Homo sapiens) (UniProt P17252); test: Displacement of [3H]-PDBu-from full length human recombinant PKCalpha expressed in baculovirus infected Sf9 cells at 1 to 30 uM incubated for 10 mins by microbeta liquid scintillation counter analysis; details: dose 1-30 µM
Compound,inhibition (Cardiac fibroblast),Activity [1],Activity [2],Activity [3],Activity (DU-145),Activity [4],Activity [5]
CN(Cc1cccc(C(F)(F)F)c1)C(=O)c1cc(CO)cc(C(=O)N(C)Cc2cccc(C(F)(F)F)c2)n1,Active,inactive,inactive,Dose-Dependent Effect,inactive,inactive,–
CCCCCCCCNC(=O)c1cc(CO)cc(C(=O)NCCCCCCCC)n1,–,–,–,–,inactive,–,–
CCCCC(CC)OC(=O)c1cc(CO)cc(C(=O)OC(CC)CCCC)n1 (stereo unspecified),–,–,inactive,Dose-Dependent Effect,inactive,–,–
O=C(OCc1cccc(C(F)(F)F)c1)c1cc(CO)cc(C(=O)OCc2cccc(C(F)(F)F)c2)c1,Active,inactive,inactive,–,–,inactive,–
O=C(OCc1cccc(C(F)(F)F)c1)c1cc(CO)cc(C(=O)OCc2cccc(C(F)(F)F)c2)n1,–,–,–,–,inactive,–,inactive
